Assay type in all cases: functional
The subject of assay [1] is Rattus norvegicus. The assay can be described thus: Efficiency is defined as net iron excretion in rats at the dose of 150 umol/kg administered subcutaneously. The essentials:
(§1)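 Male Sprague–Dawley rats (~400 g) with bile-duct cannulas, under sodium pentobarbital (55 mg/kg ip) anesthesia, housed in metabolic cages with free water. Chelator is given as a single dose in 40% Cremophor RH-40/H2O (v/v). Bile is collected at 3-h intervals for 24 h and urine every 24 h. Iron is measured by flame atomic absorption. Efficiency = (treated minus control iron excretion)/theoretical output, as %; bile/urine split reported.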

The test system of assay [2] is Rattus norvegicus. Briefly: Efficiency is defined as net iron excretion in rats at the dose of 150 umol/kg administered perorally. In outline: as §1
Assay [3] relates to Monkey. The assay can be described thus: The efficiency was calculated by averaging the iron output for 4 days before the administration of the drug, subtracting these numbers from the 2-day iron clearance after the administration of the drug at the dose of 300 umol/kg administered perorally in monkeys. The essentials: (§2)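 Cebus apella monkeys iron-loaded with iv iron dextran (200–300 mg Fe/kg per slow 45–60 min infusion, to about 500 mg Fe/kg), rested ≥60 days. Chelator is given in 40% Cremophor RH-40/H2O (v/v). Feces and urine are collected from 4 days before to 5 days after dosing. Iron is measured by flame atomic absorption. Efficiency = (2-day post-drug iron minus 4-day baseline average)/theoretical output, as %.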

The subject of assay [4] is Monkey. The assay can be described thus: The efficiency was calculated by averaging the iron output for 4 days before the administration of the drug, subtracting these numbers from the 2-day iron clearance after the administration of the drug at the dose of 150 umol/kg administered perorally in monkeys. The essentials: as §2
Assay [5] relates to Monkey. Briefly: The efficiency was calculated by averaging the iron output for 4 days before the administration of the drug, subtracting these numbers from the 2-day iron clearance after the administration of the drug at the dose of 150 umol/kg administered subcutaneously in monkeys. In outline: as §2
Assay [6] relates to Monkey. The assay can be described thus: The efficiency was calculated by averaging the iron output for 4 days before the administration of the drug, subtracting these numbers from the 2-day iron clearance after the administration of the drug at the dose of 300 umol/kg administered subcutaneously in monkeys. In outline: as §2
In assay [7] the test system is Monkey. The assay can be described thus: The efficiency was calculated by averaging the iron output for 4 days before the administration of the drug, subtracting these numbers from the 2-day iron clearance after the administration of the drug at the dose of 225 umol/kg administered perorally in monkeys. The essentials: as §2

Several values for one entry are separate records, joined by “and”; a condition that tells them apart may be missing. Identical values can stand only once.

Regarding `O=C([C@H]1CSC(c2ncccc2O)=N1)N(O)CCOCCOCCN(O)C(=O)[C@H]1CSC(c2ncccc2O)=N1`, the Efficiency stood at 20.6% in the assay with Rattus norvegicus [1] and 4.6% in the assay with Rattus norvegicus [2].

With `CN(O)C(=O)[C@H]1CSC(c2ncccc2O)=N1`, the Efficiency with Monkey [3] is recorded as 13.2%; in the assay with Rattus norvegicus [1] it was 5.3%; in the assay on Monkey [4] it was 6.9%; with Monkey [5], 11.7%; in the assay with Rattus norvegicus [2], 3.1%.

Regarding `O=C(O)[C@H]1CSC(c2ncccc2O)=N1`, the Efficiency with Monkey [6] is 8.3%; with Monkey [3] it was 8%; with Rattus norvegicus [1] it was 1.8%; in the assay with Monkey [4], 4.8%; with Rattus norvegicus [2], 2.4%.

For the molecule `O=C(C1CSC(c2ncccc2O)=N1)N(O)Cc1ccccc1` (stereo not given), the Efficiency is listed as below 0.5% in the assay on Monkey [3], 1.4% with Rattus norvegicus [1] and 1% with Rattus norvegicus [2].

Consider `O=C(c1ccccc1O)N(O)CCOCCOCCN(O)C(=O)c1ccccc1O`, for which the Efficiency with Rattus norvegicus [1] is 0.8%; in the assay with Rattus norvegicus [2] it was below 0.5%.

Consider `CC(=O)N(O)CCCCCN(O)C(=O)[C@H]1CSC(c2ncccc2O)=N1`, for which the Efficiency in the assay with Rattus norvegicus [1] was 8.5%; with Monkey [7], 3.2% and 12.8%; with Rattus norvegicus [2], 2.8%.

(Values after ChEMBL document CHEMBL1132320, “Evaluation of the desferrithiocin pharmacophore as a vector for hydroxamates” (1999).)
